Test results published in ChEMBL document CHEMBL4842372, “Discovery of ARD-2585 as an Exceptionally Potent and Orally Active PROTAC Degrader of Androgen Receptor for the Treatment of Advanced Prostate Cancer” (J Med Chem, 2021).
One block for each compound: values may come before it. Activity calls are given as the source filed them. The calls are words filed in the database; no cut-off is given here.

What was measured:
[1] = target: Protein cereblon/Androgen receptor (Homo sapiens, UniProt P10275+Q96SW2); assay: Protac activity at CRBN/AR in human VCaP cells assessed as AR degradation after 24 hrs by Western blot analysis; type: cell-based
Sequence of Protein cereblon/Androgen receptor (Homo sapiens, UniProt P10275+Q96SW2) (P10275 whole entry): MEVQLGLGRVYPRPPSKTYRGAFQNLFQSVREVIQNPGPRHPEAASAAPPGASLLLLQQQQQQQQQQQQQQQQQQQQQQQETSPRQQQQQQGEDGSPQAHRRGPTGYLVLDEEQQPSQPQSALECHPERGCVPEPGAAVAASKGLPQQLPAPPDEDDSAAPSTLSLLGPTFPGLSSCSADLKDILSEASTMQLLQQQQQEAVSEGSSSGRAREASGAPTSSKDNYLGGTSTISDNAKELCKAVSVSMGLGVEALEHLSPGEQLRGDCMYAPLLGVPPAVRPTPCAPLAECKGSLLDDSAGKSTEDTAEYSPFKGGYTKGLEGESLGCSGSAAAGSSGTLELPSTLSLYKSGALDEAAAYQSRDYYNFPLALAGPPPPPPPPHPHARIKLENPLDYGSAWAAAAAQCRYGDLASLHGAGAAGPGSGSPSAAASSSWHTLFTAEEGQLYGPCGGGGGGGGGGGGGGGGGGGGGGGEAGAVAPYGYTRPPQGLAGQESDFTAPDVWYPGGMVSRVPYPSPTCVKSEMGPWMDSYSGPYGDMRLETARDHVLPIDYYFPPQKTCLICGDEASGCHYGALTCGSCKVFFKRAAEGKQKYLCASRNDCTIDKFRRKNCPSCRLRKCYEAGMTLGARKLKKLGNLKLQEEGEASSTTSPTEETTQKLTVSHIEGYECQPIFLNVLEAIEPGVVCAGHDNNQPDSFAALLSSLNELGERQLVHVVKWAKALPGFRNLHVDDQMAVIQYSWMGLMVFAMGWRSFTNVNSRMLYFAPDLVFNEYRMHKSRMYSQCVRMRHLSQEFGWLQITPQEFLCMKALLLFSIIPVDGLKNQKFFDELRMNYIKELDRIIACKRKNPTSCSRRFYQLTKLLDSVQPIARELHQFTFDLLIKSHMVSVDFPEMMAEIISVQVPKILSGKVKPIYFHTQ
Sequence of Protein cereblon/Androgen receptor (Homo sapiens, UniProt P10275+Q96SW2) (Q96SW2 whole entry): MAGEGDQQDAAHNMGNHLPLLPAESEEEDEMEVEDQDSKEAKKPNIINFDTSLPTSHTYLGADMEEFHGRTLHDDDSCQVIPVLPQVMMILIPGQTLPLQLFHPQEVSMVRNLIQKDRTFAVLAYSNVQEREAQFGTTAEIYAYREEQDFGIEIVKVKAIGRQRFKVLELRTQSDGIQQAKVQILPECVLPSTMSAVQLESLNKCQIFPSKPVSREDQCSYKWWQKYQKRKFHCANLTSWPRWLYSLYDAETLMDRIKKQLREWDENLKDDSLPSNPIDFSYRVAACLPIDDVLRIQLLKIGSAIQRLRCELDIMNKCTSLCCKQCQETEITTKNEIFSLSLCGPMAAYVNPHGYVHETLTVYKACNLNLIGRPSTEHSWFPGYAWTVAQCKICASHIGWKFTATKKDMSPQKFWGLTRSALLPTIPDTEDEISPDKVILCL

VCaP [2] = assay: Growth inhibition of human VCaP cells assessed as cell viability by WST-8 assay; type: functional, cell-based
[3] = Oral bioavailability in SCID mouse at 3 mg/kg by LC-MS/MS analysis; type: ADME, organism-based; conditions: in vivo
[4] = Drug distribution in plasma of CB17:SCID mouse xenografted with human VCaP cells at 20 mg/kg, po measured at 6 hrs by LCMS analysis; type: ADME, organism-based
How it was run: (§1)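 Tumor-bearing male CB17 SCID mice (VCaP xenografts) given one 20 mg/kg oral dose in 100% PEG200, three mice per time point; plasma, tumor, liver, kidney, prostate and heart taken at 1, 6 and 24 h; tissues homogenised in water/acetonitrile, protein precipitated with cold acetonitrile, drug quantified by LC–MS/MS; ratios are tissue over plasma level.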

[5] = Drug distribution in plasma of CB17:SCID mouse xenografted with human VCaP cells at 20 mg/kg, po measured at 24 hrs by LCMS analysis; type: ADME, organism-based; how it was run: as §1
[6] = Drug distribution in prostate gland of CB17:SCID mouse xenografted with human VCaP cells at 20 mg/kg, po measured at 6 hrs by LCMS analysis; type: ADME, organism-based; conditions: read-out: Drug uptake; how it was run: as §1
[7] = Drug distribution in prostate gland of CB17:SCID mouse xenografted with human VCaP cells at 20 mg/kg, po measured at 24 hrs by LCMS analysis; type: ADME, organism-based; conditions: read-out: Drug uptake; how it was run: as §1
[8] = Drug distribution in tumor of CB17:SCID mouse xenografted with human VCaP cells at 20 mg/kg, po measured at 6 hrs by LCMS analysis; type: ADME, organism-based, Neoplasm; conditions: read-out: Drug uptake; how it was run: as §1
[9] = Drug distribution in tumor of CB17:SCID mouse xenografted with human VCaP cells at 20 mg/kg, po measured at 24 hrs by LCMS analysis; type: ADME, organism-based, Neoplasm; conditions: read-out: Drug uptake; how it was run: as §1
LNCaP = assay: Growth inhibition of human LNCaP cells carrying AR T878A mutant assessed as cell viability by WST-8 assay; type: functional, cell-based
VCaP [10] = assay: Antitumor activity against human VCaP cells xenografted in CB17:SCID mouse assessed as reduction in AR protein level in tumor at 20 mg/kg, po measured for 6 to 24 hrs by Western blot analysis; type: functional, organism-based; conditions: time 6-24 hrs
How it was run: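 VCaP xenografts in male CB17 SCID mice grown to about 200 mm3; single oral gavage dose of 20 mg/kg in 100% PEG200; tumors collected at 6 and 24 h, RIPA lysates blotted for AR with GAPDH as loading control, band intensity normalised to loading control.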

[11] = target: Protein cereblon/Androgen receptor (Homo sapiens, UniProt P10275+Q96SW2, T878A); conditions: lncap
Sequence of Protein cereblon/Androgen receptor (Homo sapiens, UniProt P10275+Q96SW2, T878A) (P10275 whole entry T878A, stated change not applied): as the sequence (P10275 whole entry) above, with T878A counted along it
Sequence of Protein cereblon/Androgen receptor (Homo sapiens, UniProt P10275+Q96SW2, T878A) (Q96SW2 whole entry, stated change not applied): as the sequence (Q96SW2 whole entry) above

DC50 [1]: 0.3 nM
IC50 (VCaP [2]): 6.7 nM
SMILES: N#Cc1ccc(O[C@H]2CC[C@H](NC(=O)c3ccc(N4CCN(CC5CN(c6ccc7c(c6)C(=O)N(C6CCC(=O)NC6=O)C7=O)C5)CC4)cc3)CC2)cc1Cl (stereo not given in full)

DC50 [1]: 0.9 nM
SMILES: N#Cc1ccc(O[C@H]2CC[C@H](NC(=O)c3ccc(N4CCN(CCCCCNc5ccc6c(c5)C(=O)N(C5CCC(=O)NC5=O)C6=O)CC4)cc3)CC2)cc1Cl (stereo not given in full)

SMILES: CN(c1ccc(C#N)c(Cl)c1)[C@H]1CC[C@H](NC(=O)c2ccc(N3CCC(N4CCN(c5ccc6c(c5)C(=O)N(C5CCC(=O)NC5=O)C6=O)CC4)CC3)cc2)CC1 (stereo not given in full)
F [3]: 44%
concentration at 6 h [4]: 208 ng/mL
concentration at 24 h [5]: 65 ng/mL
concentration at 6 h [6]: 67 ng/g
concentration at 24 h [7]: 4 ng/g
concentration at 6 h [8]: 306 ng/g
concentration at 24 h [9]: 137 ng/g

SMILES: CC1(C)C(=O)N(c2ccc(C#N)c(C(F)(F)F)c2)C(=S)N1c1ccc(C(=O)N2CCN(C3CCN(c4ccc5c(c4)C(=O)N(C4CCC(=O)NC4=O)C5=O)CC3)CC2)c(F)c1 (stereo not given)
IC50 (VCaP [2]): > 1000 nM

IC50 (VCaP [2]): > 1000 nM
SMILES: N#Cc1ccc(O[C@H]2CC[C@H](NC(=O)c3ccc(N4CCC(N5CCN(c6ccc7c(c6)C(=O)N(C6CCC(=O)NC6=O)C7=O)CC5)CC4)cc3)C2)cc1Cl (stereo not given in full)

DC50 [1]: 2.7 nM
SMILES: N#Cc1ccc(O[C@H]2CC[C@H](NC(=O)c3ccc(N4CCN(CCCNc5ccc6c(c5)C(=O)N(C5CCC(=O)NC5=O)C6=O)CC4)cc3)CC2)cc1Cl (stereo not given in full)

IC50 (VCaP [2]): 2.7 nM
SMILES: N#Cc1ccc(O[C@H]2CC[C@H](NC(=O)c3ccc(N4CCN(CC5CCN(c6ccc7c(c6)C(=O)N(C6CCC(=O)NC6=O)C7=O)CC5)CC4)cc3)CC2)cc1Cl (stereo not given in full)

SMILES: CN(c1ccc(C#N)c(Cl)c1)[C@H]1CC[C@H](NC(=O)c2ccc(N3CC(N4CCN(c5ccc6c(c5)C(=O)N(C5CCC(=O)NC5=O)C6=O)CC4)C3)cc2)CC1 (stereo not given in full)
F [3]: 67%
IC50 (VCaP [2]): 5.1 nM
IC50 (LNCaP): 21.7 nM
inhibition (VCaP [10]): Active
concentration at 6 h [4]: 181 ng/mL
concentration at 24 h [5]: 106 ng/mL
concentration at 6 h [6]: 108 ng/g
concentration at 24 h [7]: 123 ng/g
concentration at 6 h [8]: 129 ng/g
concentration at 24 h [9]: 116 ng/g
DC50 [11]: 1.3 nM

DC50 [1]: 0.1 nM
SMILES: N#Cc1ccc(O[C@H]2CC[C@H](NC(=O)c3ccc(N4CCN(C5CN(c6ccc7c(c6)C(=O)N(C6CCC(=O)NC6=O)C7=O)C5)CC4)cc3)CC2)cc1Cl (stereo not given in full)

IC50 (VCaP [2]): > 1000 nM
SMILES: N#Cc1ccc(O[C@@H]2CCCN(C(=O)c3ccc(N4CCC(N5CCN(c6ccc7c(c6)C(=O)N(C6CCC(=O)NC6=O)C7=O)CC5)CC4)cc3)CC2)cc1Cl (stereo not given in full)

SMILES: CN(c1ccc(C#N)c(Cl)c1)[C@H]1CC[C@H](NC(=O)c2ccc(N3CCN(CC4CN(c5ccc6c(c5)C(=O)N(C5CCC(=O)NC5=O)C6=O)C4)CC3)cc2)CC1 (stereo not given in full)
F [3]: 30%

DC50 [1]: 1.1 nM
SMILES: N#Cc1ccc(O[C@H]2CC[C@H](NC(=O)c3ccc(NCCCCNc4ccc5c(c4)C(=O)N(C4CCC(=O)NC4=O)C5=O)cc3)CC2)cc1Cl (stereo not given in full)

DC50 [1]: 0.7 nM
SMILES: N#Cc1ccc(O[C@H]2CC[C@H](NC(=O)c3ccc(NCCCCCCCNc4ccc5c(c4)C(=O)N(C4CCC(=O)NC4=O)C5=O)cc3)CC2)cc1Cl (stereo not given in full)

IC50 (VCaP [2]): > 1000 nM
SMILES: N#Cc1ncc(N2C(=O)C3(CCC3)N(c3ccc(C(=O)N4CCN(C5CCN(c6ccc7c(c6)C(=O)N(C6CCC(=O)NC6=O)C7=O)CC5)CC4)c(F)c3)C2=S)cc1C(F)(F)F (stereo not given)

SMILES: CN(c1ccc(C#N)c(Cl)c1)[C@H]1CC[C@H](NC(=O)c2ccc(N3CC(CN4CCN(c5ccc6c(c5)C(=O)N(C5CCC(=O)NC5=O)C6=O)CC4)C3)cc2)CC1 (stereo not given in full)
F [3]: 34%
IC50 (VCaP [2]): 4.3 nM
IC50 (LNCaP): 11.6 nM
DC50 [11]: 1.9 nM
